In assay [1] the target is T1, Nuclear factor NF-kappa-B complex (Homo sapiens) (UniProt Q00653+P19838+Q04206). The assay can be described thus: Inhibition of transcriptional activity of NF-kappaB (unknown origin) transfected in LPS-stimulated mouse RAW264.7 cells at 100 uM after 16 hrs by secretory alkaline phosphatase reporter gene assay relative to control. Format: cell-based. The method in brief: (§1)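 LPS-stimulated RAW 264.7 macrophages carrying NF-κB-driven SEAP reporter; cell-free media heated 65℃ 5 min, then reacted with 500 µM 4-methylumbelliferyl phosphate, 2 M diethanolamine, 1 mM MgCl₂ in the dark at room temperature for 1 h. Fluorescence read at excitation 360 nm / emission 449 nm (RFU). Percent inhibition tested at 100 μM; IC₅₀ as mean of three experiments.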
T1 sequence (P19838 whole entry, looked up): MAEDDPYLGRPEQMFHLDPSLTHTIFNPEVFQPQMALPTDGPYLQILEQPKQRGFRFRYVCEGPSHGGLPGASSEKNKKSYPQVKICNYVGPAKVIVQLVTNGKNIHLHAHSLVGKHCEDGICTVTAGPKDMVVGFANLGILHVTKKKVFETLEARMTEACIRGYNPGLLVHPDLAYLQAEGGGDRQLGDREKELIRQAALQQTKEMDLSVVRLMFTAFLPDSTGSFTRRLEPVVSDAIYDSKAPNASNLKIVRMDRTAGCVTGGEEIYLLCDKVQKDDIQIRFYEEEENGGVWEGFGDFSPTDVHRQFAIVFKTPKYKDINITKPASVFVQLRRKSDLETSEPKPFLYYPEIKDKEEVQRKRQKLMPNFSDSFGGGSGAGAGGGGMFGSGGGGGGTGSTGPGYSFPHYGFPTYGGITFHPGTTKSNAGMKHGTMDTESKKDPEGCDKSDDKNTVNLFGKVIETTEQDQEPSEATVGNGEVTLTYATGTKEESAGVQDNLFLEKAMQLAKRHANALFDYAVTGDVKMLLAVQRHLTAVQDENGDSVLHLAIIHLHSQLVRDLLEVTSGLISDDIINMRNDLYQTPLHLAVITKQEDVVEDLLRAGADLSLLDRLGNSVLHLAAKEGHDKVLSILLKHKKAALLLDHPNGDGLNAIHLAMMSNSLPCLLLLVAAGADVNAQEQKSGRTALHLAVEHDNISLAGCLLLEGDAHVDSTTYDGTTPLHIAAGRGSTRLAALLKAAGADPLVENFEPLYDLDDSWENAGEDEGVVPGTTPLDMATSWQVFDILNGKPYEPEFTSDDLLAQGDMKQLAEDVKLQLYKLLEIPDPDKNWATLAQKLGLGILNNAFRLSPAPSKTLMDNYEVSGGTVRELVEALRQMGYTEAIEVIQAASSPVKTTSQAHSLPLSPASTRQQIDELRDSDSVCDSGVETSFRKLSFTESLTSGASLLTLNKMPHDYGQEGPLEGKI
T1 sequence (Q00653 whole entry, looked up): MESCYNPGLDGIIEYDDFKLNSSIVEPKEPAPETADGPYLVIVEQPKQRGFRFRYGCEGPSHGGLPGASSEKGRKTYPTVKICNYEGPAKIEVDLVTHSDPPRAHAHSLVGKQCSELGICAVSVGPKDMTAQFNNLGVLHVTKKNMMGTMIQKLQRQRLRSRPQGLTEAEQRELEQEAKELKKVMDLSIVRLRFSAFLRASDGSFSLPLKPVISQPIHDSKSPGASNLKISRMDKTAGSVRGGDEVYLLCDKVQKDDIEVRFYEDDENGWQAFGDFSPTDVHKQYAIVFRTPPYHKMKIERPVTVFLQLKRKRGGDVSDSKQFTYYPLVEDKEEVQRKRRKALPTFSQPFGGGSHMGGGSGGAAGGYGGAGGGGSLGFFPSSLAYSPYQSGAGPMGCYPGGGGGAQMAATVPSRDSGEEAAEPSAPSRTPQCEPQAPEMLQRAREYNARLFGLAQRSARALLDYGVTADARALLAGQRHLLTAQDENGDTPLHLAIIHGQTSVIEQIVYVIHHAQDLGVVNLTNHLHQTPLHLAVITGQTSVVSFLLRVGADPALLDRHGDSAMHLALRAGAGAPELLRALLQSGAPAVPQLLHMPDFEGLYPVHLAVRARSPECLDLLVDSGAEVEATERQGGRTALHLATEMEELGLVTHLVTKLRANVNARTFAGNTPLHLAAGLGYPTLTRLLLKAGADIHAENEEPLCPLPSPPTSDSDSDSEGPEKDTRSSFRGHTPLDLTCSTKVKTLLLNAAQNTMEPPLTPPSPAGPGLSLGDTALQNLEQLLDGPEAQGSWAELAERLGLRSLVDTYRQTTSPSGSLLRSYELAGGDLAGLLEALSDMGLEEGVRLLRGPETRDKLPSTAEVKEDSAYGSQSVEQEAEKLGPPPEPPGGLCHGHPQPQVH
T1 sequence (Q04206 whole entry, looked up): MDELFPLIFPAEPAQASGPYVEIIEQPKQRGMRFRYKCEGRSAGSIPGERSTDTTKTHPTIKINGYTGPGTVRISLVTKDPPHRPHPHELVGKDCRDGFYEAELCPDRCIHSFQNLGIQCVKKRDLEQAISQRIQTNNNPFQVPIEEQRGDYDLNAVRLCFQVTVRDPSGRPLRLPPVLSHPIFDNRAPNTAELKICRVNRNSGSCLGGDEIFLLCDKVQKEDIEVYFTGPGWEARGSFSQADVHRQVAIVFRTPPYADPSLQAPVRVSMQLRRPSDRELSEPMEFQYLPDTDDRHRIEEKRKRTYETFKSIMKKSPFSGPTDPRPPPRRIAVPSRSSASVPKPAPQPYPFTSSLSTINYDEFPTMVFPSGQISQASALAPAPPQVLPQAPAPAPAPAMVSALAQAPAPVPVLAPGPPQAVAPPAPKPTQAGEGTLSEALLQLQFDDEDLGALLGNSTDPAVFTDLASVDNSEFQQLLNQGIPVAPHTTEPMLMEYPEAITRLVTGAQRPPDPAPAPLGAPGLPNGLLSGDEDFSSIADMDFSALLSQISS

The next assay relates to NCI-H23. The assay can be described thus: Cytotoxicity against human NCI-H23 cells assessed as growth inhibition after 72 hrs by SRB assay. The class given is functional. The conditions noted are these: NCI-H23, 72 h.
In assay [2] the target is Nuclear factor NF-kappa-B complex (Homo sapiens, UniProt P19838+Q00653+Q04206). Kind of assay: Inhibition of transcriptional activity of NF-kappaB (unknown origin) transfected in LPS-stimulated mouse RAW264.7 cells after 16 hrs by secretory alkaline phosphatase reporter gene assay. Format: cell-based. The method in brief:
as §1

In assay [3] the target is T1, Nuclear factor NF-kappa-B complex (Homo sapiens). Kind of assay: Potency index, ratio of PDTC IC50 to compound IC50 for inhibition of transcriptional activity of NF-kappaB (unknown origin) transfected in LPS-stimulated mouse RAW264.7 cells.

Sequence of Nuclear factor NF-kappa-B complex (P19838 1-433 limits assumed): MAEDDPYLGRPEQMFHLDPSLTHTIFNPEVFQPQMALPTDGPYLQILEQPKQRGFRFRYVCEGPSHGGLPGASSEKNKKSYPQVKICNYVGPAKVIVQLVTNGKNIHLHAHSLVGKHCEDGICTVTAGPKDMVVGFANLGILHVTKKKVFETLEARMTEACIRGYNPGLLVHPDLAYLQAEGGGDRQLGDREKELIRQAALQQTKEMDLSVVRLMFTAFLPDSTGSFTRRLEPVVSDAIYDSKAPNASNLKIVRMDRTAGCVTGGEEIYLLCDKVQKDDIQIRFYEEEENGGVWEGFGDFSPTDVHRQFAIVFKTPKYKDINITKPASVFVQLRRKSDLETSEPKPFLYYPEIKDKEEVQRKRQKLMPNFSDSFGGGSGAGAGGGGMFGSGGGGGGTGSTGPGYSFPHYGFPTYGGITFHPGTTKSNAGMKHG
Sequence of Nuclear factor NF-kappa-B complex (Q00653 1-454 limits assumed): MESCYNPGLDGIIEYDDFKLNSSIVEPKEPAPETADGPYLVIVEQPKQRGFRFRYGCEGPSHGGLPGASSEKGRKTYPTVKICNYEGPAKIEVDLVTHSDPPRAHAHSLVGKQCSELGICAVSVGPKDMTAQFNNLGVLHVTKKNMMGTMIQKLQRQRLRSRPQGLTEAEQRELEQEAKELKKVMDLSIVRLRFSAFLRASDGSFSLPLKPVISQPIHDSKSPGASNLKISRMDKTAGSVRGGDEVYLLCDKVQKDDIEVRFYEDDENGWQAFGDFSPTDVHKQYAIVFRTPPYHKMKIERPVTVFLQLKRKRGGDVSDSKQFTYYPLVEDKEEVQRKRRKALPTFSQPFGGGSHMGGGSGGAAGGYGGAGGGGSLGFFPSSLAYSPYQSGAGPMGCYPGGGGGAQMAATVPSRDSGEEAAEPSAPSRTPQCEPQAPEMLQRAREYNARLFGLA
Sequence of Nuclear factor NF-kappa-B complex (Q04206 whole entry): as the sequence (Q04206 whole entry, looked up) above

On to `CC(=O)NCC1CCc2ccc3ccccc3c2O1` (stereo unspecified), for which the inhibition in assay [1] was found to be 35%. In addition, the GI50 in the assay with NCI-H23 was more than 30 µM.
In assay [1], `O=C(Nc1cccc(Cl)c1)C1CCc2ccc3ccccc3c2O1` (stereo unspecified) registered an inhibition of 87%. In the assay on NCI-H23, the GI50 is more than 30 µM. This molecule yielded an IC50 in assay [2] of 27.9 µM.
The like results for `CC(C)CNCC1CCc2ccc3ccccc3c2O1` (stereo unspecified) were, in that order, more than 100%, 11.7 µM and 27.1 µM.
As for `O=C(NCC1CCc2ccc3ccccc3c2O1)c1ccccc1` (stereo unspecified), the inhibition in assay [1] is more than 100%. For the same molecule, the GI50 with NCI-H23 was determined as 11.4 µM. The same molecule came in with an IC50 in assay [2] of 48.6 µM.
The corresponding values for `CC(C)CC(=O)NCC1CCc2ccc3ccccc3c2O1` (stereo unspecified) are 77%, more than 30 µM and 56.3 µM.
In assay [1], `CC(C)CCNCC1CCc2ccc3ccccc3c2O1` (stereo unspecified) displayed an inhibition of more than 100%. The GI50 in the assay with NCI-H23 is 11.3 µM. In assay [2], this molecule came in with an IC50 of 25.9 µM.
Take `COc1cc2c(cc1O)CCC(C(=O)Nc1ccccc1)O2` (stereo unspecified): the IC50 in assay [2] is 40.1 µM.
Molecule `O=C(Nc1cc(Cl)cc(Cl)c1)C1CCc2ccc3ccccc3c2O1` (stereo unspecified) showed an inhibition in assay [1] of 52%. Also, the GI50 in the assay on NCI-H23 was more than 30 µM. Further, the IC50 in assay [2] worked out at 96.7 µM.
Molecule `O=C(Nc1ccc(Cl)cc1)C1CCc2ccc3ccccc3c2O1` (stereo unspecified) returned an inhibition in assay [1] of more than 100%. Moreover, the GI50 in the assay with NCI-H23 stood at 2.79 µM. This molecule displayed an IC50 in assay [2] of 5.8 µM.
With `COc1ccc(NC(=O)C2CCc3ccc4ccccc4c3O2)cc1` (stereo unspecified), the inhibition in assay [1] is more than 100%. In the assay with NCI-H23, the GI50 was determined as 3.98 µM. In assay [2], the IC50 is 12.9 µM.
`CCNCC1CCc2ccc3ccccc3c2O1` (stereo unspecified): in assay [1], the inhibition is 39%. The GI50 with NCI-H23 was more than 30 µM.
Turning to `O=C(Nc1ccccc1O)C1CCc2ccc3ccccc3c2O1` (stereo unspecified), in assay [1], the inhibition stood at 91%. The GI50 in the assay on NCI-H23 was more than 30 µM. The molecule also registered an IC50 in assay [2] of 12.3 µM.
`FC(F)(F)c1cc(NCC2CCc3ccc4ccccc4c3O2)cc(C(F)(F)F)c1` (stereo unspecified): the inhibition in assay [1] worked out at 96%. Also, the GI50 in the assay on NCI-H23 was found to be 14.6 µM. In addition, the IC50 in assay [2] is 56.3 µM.
Turning to `O=C(Nc1ccc(Cl)c(Cl)c1)C1CCc2ccc3ccccc3c2O1` (stereo unspecified), the inhibition in assay [1] was 40%. Also, the GI50 with NCI-H23 stood at 23.5 µM.
Turning to `O=C(Nc1ccc(C(F)(F)F)cc1)C1CCc2ccc3ccccc3c2O1` (stereo unspecified), the inhibition in assay [1] is more than 100%. Moreover, the GI50 with NCI-H23 came out at 3.48 µM. Moreover, the IC50 in assay [2] stood at 12.9 µM.
Molecule `FC(F)(F)c1ccc(NCC2CCc3ccc4ccccc4c3O2)cc1` (stereo unspecified) came in with an inhibition in assay [1] of 42%. In addition, the GI50 with NCI-H23 is more than 30 µM.
Molecule `c1ccc(CNCC2CCc3ccc4ccccc4c3O2)cc1` (stereo unspecified) returned an inhibition in assay [1] of more than 100%. For the same molecule, the GI50 in the assay on NCI-H23 is 10.4 µM. This molecule also showed an IC50 in assay [2] of 14.6 µM.
In assay [1], `Clc1cccc(NCC2CCc3ccc4ccccc4c3O2)c1` (stereo unspecified) displayed an inhibition of 36%. Also, the GI50 in the assay on NCI-H23 was 17.2 µM.
The corresponding values for `c1ccc(NCC2CCc3ccc4ccccc4c3O2)cc1` (stereo unspecified) are 49% and 25.8 µM.
For `O=C(Nc1cc(C(F)(F)F)cc(C(F)(F)F)c1)C1CCc2ccc3ccccc3c2O1` (stereo unspecified), the inhibition in assay [1] came out at 66%. The GI50 with NCI-H23 worked out at 11.2 µM. In addition, the IC50 in assay [2] came out at 63.8 µM.
The molecule `CC(C)C(=O)NCC1CCc2ccc3ccccc3c2O1` (stereo unspecified) yielded an inhibition in assay [1] of 31%. For the same molecule, in the assay with NCI-H23, the GI50 was more than 30 µM.
With `COc1ccc(NCC2CCc3ccc4ccccc4c3O2)cc1` (stereo unspecified), the inhibition in assay [1] was 88%. For the same molecule, the GI50 in the assay on NCI-H23 worked out at 12.8 µM. This molecule displayed an IC50 in assay [2] of 44.5 µM.
The corresponding values for `Clc1ccc(NCC2CCc3ccc4ccccc4c3O2)cc1` (stereo unspecified) are 94%, 29.8 µM and 26.5 µM.
In turn, `S=C(S)N1CCCC1` [PYRROLIDINE DITHIOCARBAMATE] yielded an IC50 in assay [2] of 37.2 µM.
Consider `O=C(Nc1ccccc1)C1CCc2ccc3ccccc3c2O1` (stereo unspecified), for which the inhibition in assay [1] was found to be 62%. Besides, in the assay on NCI-H23, the GI50 is more than 30 µM. For the same molecule, the IC50 in assay [2] amounted to 43.5 µM.
`O=C(Nc1ccc(O)cc1)C1CCc2ccc3ccccc3c2O1` (stereo unspecified): the inhibition in assay [1] was more than 100%. In addition, the GI50 in the assay on NCI-H23 stood at 11.3 µM. The same molecule came in with an IC50 in assay [2] of 5 µM.
In turn, `O=C(Nc1ccccc1C(F)(F)F)C1CCc2ccc3ccccc3c2O1` (stereo unspecified) returned an inhibition in assay [1] of more than 100%. In addition, the Ratio IC50 in assay [3] came out at 15. For the same molecule, in the assay on NCI-H23, the GI50 is 0.521 µM. This molecule displayed an IC50 in assay [2] of 2.4 µM.
